Results: BindingDB's records for doi:10.1016/j.bmc.2020.115710 (Indiana University School of Medicine, 2020)

biological target: T1, Co-chaperonin GroES (Escherichia coli, UniProt Q7BGE6); assay: Inhibition of Escherichia coli GroEL/ES assessed as inhibition of native malate dehydrogenase treated after denatured malate dehydrogenase completely refold
T1 sequence (Q7BGE6 whole entry): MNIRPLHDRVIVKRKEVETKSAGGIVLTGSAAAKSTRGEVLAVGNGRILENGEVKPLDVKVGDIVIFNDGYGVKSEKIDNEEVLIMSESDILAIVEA
Method in brief: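 Counter-screen on native MDH activity: compounds are added only after GroEL/ES has fully refolded the denatured MDH, so the assay flags compounds that act on the MDH reporter reaction itself. IC50 values are averages from at least five replicates. […] DMSO serves as the negative control.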

| Structure (SMILES) | IC50 [µM] |
| --- | --- |
| O=C(N/N=C/c1ccc([N+](=O)[O-])o1)c1ccc(Cl)s1 | > 63 |
| CN(C)c1ccc(C(=O)N/N=C/c2ccc([N+](=O)[O-])o2)cc1 | > 63 |
| O=C(N/N=C/c1ccc([N+](=O)[O-])o1)c1ccncc1 [N-[(E)-(5-nitro-2-furanyl)methylideneamino]-4-pyridinecarboxamide] | > 63 |
| O=C(N/N=C/c1ccc([N+](=O)[O-])o1)c1cccs1 | > 63 |
| O=C1CN(/N=C/c2ccc([N+](=O)[O-])o2)C(=O)N1 [MLS000028500] | > 63 |
| COc1ccc(C(=O)N/N=C/c2ccc([N+](=O)[O-])o2)cc1 | > 63 |
| O=C(N/N=C/c1ccc([N+](=O)[O-])o1)c1ccccc1 | > 63 |
| O=C(N/N=C/c1ccc([N+](=O)[O-])o1)c1ccc(O)cc1 [NIFUROXAZIDE] | > 63 |

biological target: T1, Co-chaperonin GroES; assay: Inhibition of Escherichia coli GroEL/ES assessed as inhibition of native malate dehydrogenase treated after denatured malate dehydrogenase completely refold in presence of NfsB nitroreductase
Method in brief: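 Native MDH counter-screen with 10 µg/mL E. coli NfsB nitroreductase added to the initial GroEL/ES-dMDH solution. Compounds are added after the EDTA quench, then incubated 10 min at 37°C with NADH to bioactivate nitrofurans. Compounds in the reporter step span 56 µM to 25 nM (3-fold series).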

| Structure (SMILES) | IC50 [µM] |
| --- | --- |
| O=C(N/N=C/c1ccc([N+](=O)[O-])o1)c1ccc(Cl)s1 | > 56 |
| CN(C)c1ccc(C(=O)N/N=C/c2ccc([N+](=O)[O-])o2)cc1 | > 56 |
| O=C(N/N=C/c1ccc([N+](=O)[O-])o1)c1ccncc1 [N-[(E)-(5-nitro-2-furanyl)methylideneamino]-4-pyridinecarboxamide] | > 56 |
| O=C(N/N=C/c1ccc([N+](=O)[O-])o1)c1cccs1 | > 56 |
| O=C1CN(/N=C/c2ccc([N+](=O)[O-])o2)C(=O)N1 [MLS000028500] | > 56 |
| COc1ccc(C(=O)N/N=C/c2ccc([N+](=O)[O-])o2)cc1 | > 56 |
| O=C(N/N=C/c1ccc([N+](=O)[O-])o1)c1ccccc1 | > 56 |
| O=C(N/N=C/c1ccc([N+](=O)[O-])o1)c1ccc(O)cc1 [NIFUROXAZIDE] | > 56 |
